Bioassay records: PubChem BioAssay, several laboratories
PG9 Ab binder: binders of HIV-1 gp120 antibody PG9, primary screen, biochemical, TR-FRET | HIV-1 gp120 / PG9 antibody interaction | TR-FRET gp120-PG9 antibody binding | inhibition, % at 6.7 µM | hit rate 0.43% among 360,000 | AID 624416, 2012; in the data active = inhibition above about 8.5%
Rev-erbA mod: modulators of Rev-erb alpha DNA binding, primary screen, biochemical, FITC-DNA, fluorescence polarization, uHTS. activity, % at 10 µM. hit rate 0.79% among 370,000. Rev-erbα–FITC-DNA binding, 90 min. Nuclear receptor subfamily 1 group D member 1 (Homo sapiens), P20393;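 active = activity above about 14%, limit read from the data; passing the limit was not always enough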
Target sequence (P20393 whole entry, looked up): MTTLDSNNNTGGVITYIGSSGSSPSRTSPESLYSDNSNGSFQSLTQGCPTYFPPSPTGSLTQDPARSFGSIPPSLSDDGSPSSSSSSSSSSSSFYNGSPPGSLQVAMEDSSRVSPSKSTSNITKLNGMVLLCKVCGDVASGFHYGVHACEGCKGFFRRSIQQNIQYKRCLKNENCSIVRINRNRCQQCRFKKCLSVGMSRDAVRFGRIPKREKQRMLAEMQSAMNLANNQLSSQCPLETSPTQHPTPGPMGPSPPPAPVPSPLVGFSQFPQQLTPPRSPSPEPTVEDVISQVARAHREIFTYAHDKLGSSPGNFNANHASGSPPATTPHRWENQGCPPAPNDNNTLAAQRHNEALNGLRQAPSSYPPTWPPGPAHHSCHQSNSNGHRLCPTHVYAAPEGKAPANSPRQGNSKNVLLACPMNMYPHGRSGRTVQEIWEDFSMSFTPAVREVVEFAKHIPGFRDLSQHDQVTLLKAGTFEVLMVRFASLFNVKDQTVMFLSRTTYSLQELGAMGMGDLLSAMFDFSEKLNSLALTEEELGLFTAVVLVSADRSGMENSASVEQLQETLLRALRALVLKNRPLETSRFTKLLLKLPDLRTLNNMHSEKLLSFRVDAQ
NR2E3 ag-1: NR2E3 agonists in two-hybrid cells, primary screen, cell-based, luminescence, CHO-S, Gal4-NCOR/VP16-NR2E3; AID 602229, 2012; luciferase; inhibition of corepressor binding, % at 3.98 µM; Photoreceptor-specific nuclear receptor (Homo sapiens), Q9Y5X4; hit rate 0.35% among 360,000;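 active = inhibition above the mean of all tested compounds plus 3 SD, cut at about 70% in these data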;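 note: higher means lower luciferase signal from less NR2E3 corepressor binding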
NR2E3 ag-2: inhibitors of NR2E3-RetCOR corepressor binding, primary screen, NR2E3 agonist project, biochemical, TR-FRET, GST-NR2E3, biotin-RetCOR. AID 2300, 2010. hit rate 0.12% among 320,000. 1536-well. inhibition of corepressor binding, % at 4.78 µM;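 active = percent inhibition above the cutoff of mean plus 3 SD of all tested compounds, set per screening campaign, cut at about 20% in these data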
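System: GST-NR2E3 and biotin-RetCOR proteins; probe or stimulus: 7 nM biotin-RetCOR; doses: compound at 4.8 µM, single dose; schedule: Compound–protein incubation for 5 h at 4 °C; detection: time-resolved FRET; read-out: percent inhibition; controls: biotin wells as high control, 0.6% DMSO wells as low control; format: 1536-well plates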
NR2E3 ag conf: NR2E3 agonist confirmation in cells, cell-based, luminescence, CHO-S two-hybrid | shares compounds with NR2E3 ag-1 | CHO-S mammalian two-hybrid NR2E3-NCOR, luciferase luminescence | inhibition, % at 3.98 µM | hit rate 51% among 2,300;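 active = average inhibition above a cutoff equal to the mean inhibition of all tested compounds plus one SD, cut at about 70% in these data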
GAL4-VP16 luc: GAL4-VP16 reporter modulators, confirmation, counter-screen for NR2E3 agonist project, cell-based, luminescence, CHO-S, high throughput. shares compounds with NR2E3 ag-1. CHO-S GAL4-VP16 luciferase reporter. inhibition, % at 3.98 µM. hit rate 29% among 2,300;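 active = mean inhibition above a cutoff equal to the average over all tested compounds plus one standard deviation, cut at about 70% in these data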;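 note: luciferase from a UAS reporter driven by GAL4-VP16 transactivation; higher means less reporter light so more repression of VP16 activity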
Numbers stand for hits. In the library only some 1.5% were active in any assay of this set; here they are far more common.

What do the screens show for `O=C1c2cc([N+](=O)[O-])ccc2-c2cc(Br)c(N=C(NO)C(F)(F)F)cc21`?
PG9 Ab binder: inactive; Rev-erbA mod: inactive; NR2E3 ag-1: 101; NR2E3 ag conf: 97; GAL4-VP16 luc: inactive

Results for Fc1ccc(C(CCCn2nnc(-c3cccnc3)n2)c2ccc(F)cc2)cc1 ?
PG9 Ab binder: inactive; Rev-erbA mod: inactive; NR2E3 ag-1: inactive; NR2E3 ag-2: inactive; NR2E3 ag conf: inactive; GAL4-VP16 luc: inactive

Results for COc1ccc(/C=C2/CSC/C(=C/c3ccc(OC)c(OC)c3)C2=O)cc1OC ?
PG9 Ab binder: inactive; Rev-erbA mod: inactive; NR2E3 ag-1: inactive; NR2E3 ag conf: inactive; GAL4-VP16 luc: inactive

Results for COc1ccc(NC(=O)c2cc(-c3cc(Cl)ccc3OC)n[nH]2)cc1OC ?
PG9 Ab binder: inactive; Rev-erbA mod: inactive; NR2E3 ag-1: inactive

Results for COc1ccc(S(=O)(=O)Nc2ccc(Cc3ccncc3)cc2)cc1C ?
NR2E3 ag-1: inactive; NR2E3 ag-2: inactive; NR2E3 ag conf: inactive; GAL4-VP16 luc: inactive

What do the screens show for `Cc1cc(C(=O)NC2CCCc3c2cnn3-c2ccc(C(C)(C)C)cc2)nn1C` (stereo not given)?
PG9 Ab binder: inactive; Rev-erbA mod: inactive; NR2E3 ag-1: 101; NR2E3 ag-2: inactive; NR2E3 ag conf: 94; GAL4-VP16 luc: 82

How did Cc1c(C(C)C)c(=O)n(-c2ccc(S(=O)(=O)NC3CCCCC3)cc2)n1C do in these assays?
PG9 Ab binder: inactive; Rev-erbA mod: inactive; NR2E3 ag-1: 72; NR2E3 ag-2: inactive; NR2E3 ag conf: 87; GAL4-VP16 luc: inactive

How did COc1ccc(S[C@]2(C(=O)NCCCN(C)C)CC(=O)N[C@@H]2c2ccc(OC)cc2)cc1 do in these assays?
Rev-erbA mod: inactive

How did Cc1ccc(CNc2ncnc3cc(Cl)ccc23)cc1 do in these assays?
PG9 Ab binder: inactive; Rev-erbA mod: inactive; NR2E3 ag-1: 87.4; NR2E3 ag-2: inactive; NR2E3 ag conf: 90.3; GAL4-VP16 luc: 70.7

Results for CCn1c2ccccc2c2cc(NC(=O)c3cc(OC)cc(OC)c3)ccc21 ?
PG9 Ab binder: inactive; Rev-erbA mod: inactive; NR2E3 ag-1: inactive; NR2E3 ag-2: inactive; NR2E3 ag conf: inactive; GAL4-VP16 luc: inactive

Results for COc1ccc(CNS(=O)(=O)c2ccc3c(c2)CCN3C(=O)C2CCC2)cc1 ?
PG9 Ab binder: inactive; Rev-erbA mod: inactive; NR2E3 ag-1: inactive; NR2E3 ag-2: inactive; NR2E3 ag conf: inactive; GAL4-VP16 luc: inactive

How did Cc1ccc(CNc2nc(C)nc3sc4c(c23)CCC4)cc1 do in these assays?
PG9 Ab binder: inactive; Rev-erbA mod: inactive; NR2E3 ag-1: inactive; NR2E3 ag-2: inactive; NR2E3 ag conf: inactive; GAL4-VP16 luc: inactive

Results for Cc1cc(NC(=O)c2ccc(Cl)cc2)ccc1NC(=O)c1ccccc1Cl ?
PG9 Ab binder: inactive; Rev-erbA mod: inactive; NR2E3 ag-1: inactive; NR2E3 ag-2: inactive

Results for COc1ccccc1C(=O)NC1CCCCN(Cc2ccc(C)cc2)C1=O (stereo not given) ?
Rev-erbA mod: inactive

What do the screens show for `CCN(c1ccccc1)S(=O)(=O)c1ccc(C(=O)Nc2nnc(CSC)o2)cc1`?
PG9 Ab binder: inactive; Rev-erbA mod: inactive; NR2E3 ag-1: inactive; NR2E3 ag-2: inactive; NR2E3 ag conf: 93; GAL4-VP16 luc: inactive

What do the screens show for `S=c1nc2ccccc2c2nc(-c3ccccc3Br)[nH]n12`?
PG9 Ab binder: inactive; Rev-erbA mod: inactive; NR2E3 ag-1: 78; NR2E3 ag-2: inactive; NR2E3 ag conf: inactive; GAL4-VP16 luc: inactive

How did CCC1(O)C(=O)OCc2c1cc1n(c2=O)Cc2cc3c(N)cccc3nc2-1 (stereo not given) do in these assays?
PG9 Ab binder: inactive; Rev-erbA mod: inactive; NR2E3 ag-1: 86.1; NR2E3 ag conf: 94.1; GAL4-VP16 luc: inactive

Results for CSC(=S)NN=C(C)c1cccc(C)n1 ?
PG9 Ab binder: inactive; Rev-erbA mod: inactive; NR2E3 ag-1: inactive; NR2E3 ag conf: inactive; GAL4-VP16 luc: inactive

How did Cc1c(C(C)C)c(=O)n(-c2ccc(S(=O)(=O)NCc3ccccc3)cc2)n1C do in these assays?
PG9 Ab binder: inactive; Rev-erbA mod: inactive; NR2E3 ag-1: 81; NR2E3 ag-2: inactive; NR2E3 ag conf: 94; GAL4-VP16 luc: 81

What do the screens show for `CCN(C1CCCCC1)S(=O)(=O)c1ccc(S(=O)(=O)NCc2ccncc2)cc1`?
PG9 Ab binder: inactive; Rev-erbA mod: inactive; NR2E3 ag-1: 91; NR2E3 ag-2: inactive; NR2E3 ag conf: 88; GAL4-VP16 luc: 74

What do the screens show for `C=CCn1c(C)cc(C(=O)CN2C(=O)c3ccccc3S2(=O)=O)c1C`?
NR2E3 ag-1: inactive; NR2E3 ag-2: inactive; NR2E3 ag conf: 76.4; GAL4-VP16 luc: inactive

How did CCOC(=O)N1CCN(C(=O)C[C@H]2C[C@@]3(C(=O)OC)C(=C[C@H](C4CCCC4)O[C@@H]3C)N(CCC3=CCCCC3)C2=O)CC1 do in these assays?
Rev-erbA mod: inactive

How did CCCCCCN1CCS(=O)(=O)N(Cc2ccccc2)C(C(=O)OC)C1 (stereo not given) do in these assays?
Rev-erbA mod: inactive

How did COc1ccc2cc(C(C)C(=O)Nc3cccc(S(=O)(=O)N(C)C)c3)ccc2c1 (stereo not given) do in these assays?
PG9 Ab binder: inactive; Rev-erbA mod: inactive; NR2E3 ag-1: inactive; NR2E3 ag-2: inactive; NR2E3 ag conf: inactive; GAL4-VP16 luc: inactive

Results for CC(OC(=O)c1cc(Br)ccc1O)C(=O)Nc1ccc(S(=O)(=O)N2CCCC2)cc1 (stereo not given) ?
PG9 Ab binder: inactive; Rev-erbA mod: inactive; NR2E3 ag-1: inactive; NR2E3 ag-2: inactive; NR2E3 ag conf: inactive; GAL4-VP16 luc: inactive

How did CC(C)n1c(=S)[nH]c2scc(-c3cccs3)c2c1=O do in these assays?
PG9 Ab binder: inactive; Rev-erbA mod: inactive; NR2E3 ag-1: inactive; NR2E3 ag-2: inactive

How did Cc1cc(OCC(=O)NCc2cccnc2)c2c(C)c(C)c(=O)oc2c1 do in these assays?
PG9 Ab binder: inactive; Rev-erbA mod: inactive; NR2E3 ag-1: inactive; NR2E3 ag-2: inactive

Results for Clc1ccccc1C(c1ccccc1)(c1ccccc1)n1ccnc1 ?
PG9 Ab binder: inactive; NR2E3 ag-1: inactive; NR2E3 ag-2: inactive; NR2E3 ag conf: inactive; GAL4-VP16 luc: inactive

What do the screens show for `CC(CN1CCN(CCOCCO)CC1)CN1c2ccccc2Sc2ccc(Cl)cc21` (stereo not given)?
PG9 Ab binder: inactive; Rev-erbA mod: inactive; NR2E3 ag-1: inactive; NR2E3 ag conf: inactive; GAL4-VP16 luc: inactive

What do the screens show for `CCN=C1S/C(=C\c2ccc(N3CCOCC3)cc2C)C(=O)N1CC`?
PG9 Ab binder: inactive; Rev-erbA mod: inactive; NR2E3 ag-1: inactive; NR2E3 ag-2: inactive

Results for CCOC(=O)C1=C[C@@H](C(C)(C)C)N(S(=O)(=O)c2ccc([N+](=O)[O-])cc2)[C@H]1c1ccccc1 ?
PG9 Ab binder: inactive; Rev-erbA mod: inactive; NR2E3 ag-1: 70; NR2E3 ag conf: inactive; GAL4-VP16 luc: inactive
